Results as given in ChEMBL document CHEMBL3297685, “Carbonic anhydrase inhibitors: Synthesis, molecular docking, cytotoxic and inhibition of the human carbonic anhydrase isoforms I, II, IX, XII with novel benzenesulfonamides incorporating pyrrole, pyrrolopyrimidine and fused pyrrolopyrimidine moieties” (Bioorg Med Chem, 2014).

Experiments:
MCF7 [1] = experiment: Cytotoxicity against human MCF7 cells assessed as cell survival at 10 uM after 48 hrs by […]; assay type: functional; details: MCF7, 48 h, read-out: Survival
Procedure, shortened: (§1)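 MCF-7 human breast tumour cells seeded at 10^4 cells/well and left 24 h to attach. Compounds in DMSO added at 10, 25, 50 or 100 µM, triplicate wells per concentration, 48 h at 37 °C, 5% CO2. Cells fixed and stained 30 min with 0.4% SRB in 1% acetic acid, bound dye recovered in Tris-EDTA, absorbance read. Surviving fraction reported.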

MCF7 [2] = experiment: Cytotoxicity against human MCF7 cells assessed as reduction in cell survival after 48 hrs by MTT assay; details: MCF7, 48 h
MCF7 [3] = experiment: Cytotoxicity against human MCF7 cells assessed as cell survival at 25 uM after 48 hrs by […]; assay type: functional; details: MCF7, 48 h, read-out: Survival; procedure, shortened: as §1
MCF7 [4] = experiment: Cytotoxicity against human MCF7 cells assessed as cell survival at 50 uM after 48 hrs by […]; assay type: functional; details: MCF7, 48 h, read-out: Survival; procedure, shortened: as §1
MCF7 [5] = experiment: Cytotoxicity against human MCF7 cells assessed as cell survival at 100 uM after 48 hrs by SRB assay; details: MCF7, 48 h, read-out: Survival
Carbonic anhydrase 9 = Carbonic anhydrase 9 (Homo sapiens, UniProt Q16790); experiment: Inhibition of human recombinant carbonic anhydrase 9 preincubated for 15 mins by stopped-flow CO2 hydrase assay

| SMILES | viability at 10 µM (MCF7 [1]) | IC50 (MCF7 [2]) | viability at 25 µM (MCF7 [3]) | viability at 50 µM (MCF7 [4]) | viability at 100 µM (MCF7 [5]) | Ki (Carbonic anhydrase 9) |
| --- | --- | --- | --- | --- | --- | --- |
| C/C(CC(=O)c1ccccc1)=N/n1cnc2c(c(-c3ccc(Br)cc3)cn2-c2ccc(S(N)(=O)=O)cc2)c1=N | 38.1% | 7.84 µM | 33.3% | 25.1% | 30.1% | 0.0028 µM |
| CC1=NN2C=Nc3c(c(-c4ccc(Br)cc4)cn3-c3ccc(S(N)(=O)=O)cc3)C2=NC(c2ccccc2)=C1 | 30.3% | 7.29 µM | 30.6% | 27.7% | 28% | 0.0036 µM |
| N#Cc1c(-c2ccc(Br)cc2)cn(-c2ccc(S(N)(=O)=O)cc2)c1N | 32.7% | 7.56 µM | 27.3% | 23.3% | 25.5% | 0.0063 µM |
| CCO/C=N/c1c(C#N)c(-c2ccc(Br)cc2)cn1-c1ccc(S(N)(=O)=O)cc1 | 34% | 7.56 µM | 29.4% | 24.6% | 25.6% | 0.0039 µM |
| N=c1c2c(-c3ccc(Br)cc3)cn(-c3ccc(S(N)(=O)=O)cc3)c2ncn1N | 33% | 7.29 µM | 30.9% | 22.7% | 26.8% | 0.0027 µM |
| N#Cc1c(N)nn2cnc3c(c(-c4ccc(Br)cc4)cn3-c3ccc(S(N)(=O)=O)cc3)c12 | 34.7% | 7.56 µM | 29.2% | 21.3% | 22.1% | 0.0024 µM |
| CCOC(=O)c1nc2c3c(-c4ccc(Br)cc4)cn(-c4ccc(S(N)(=O)=O)cc4)c3ncn2n1 | 30.5% | 7.29 µM | 28.1% | 27.4% | 30.9% | 0.0027 µM |
| CCOC(=O)Cc1nc2c3c(-c4ccc(Br)cc4)cn(-c4ccc(S(N)(=O)=O)cc4)c3ncn2n1 | 42.6% | 8.94 µM | 41% | 34.8% | 33.5% | 0.003 µM |
| CC(=O)Cc1nc2c3c(-c4ccc(Br)cc4)cn(-c4ccc(S(N)(=O)=O)cc4)c3ncn2n1 | 40% | 8.94 µM | 39.9% | 36.5% | 35% | 0.0031 µM |
| CCOC(=O)n1c(=O)nc2c3c(-c4ccc(Br)cc4)cn(-c4ccc(S(N)(=O)=O)cc4)c3ncn21 | 36.1% | 7.56 µM | 31.1% | 23.2% | 21.6% | 0.0026 µM |
| NS(=O)(=O)c1ccc(-n2cc(-c3ccc(Br)cc3)c3c2ncn2nnnc32)cc1 | 34.8% | 7.84 µM | 29.4% | 25.4% | 21.6% | – |
| NS(=O)(=O)c1ccc(-n2cc(-c3ccc(Br)cc3)c3c2N=CN2NC(=O)CN=C32)cc1 | 39.3% | 8.11 µM | 35.8% | 33.7% | 36.2% | – |
| NS(=O)(=O)c1ccc(-n2cc(-c3ccc(Br)cc3)c3c2ncn2[nH]c(=O)c(=O)nc32)cc1 | 43.6% | 8.66 µM | 36.6% | 35% | 35.8% | 0.325 µM |
| CC1=CC(C)=NN2C=Nc3c(c(-c4ccc(Br)cc4)cn3-c3ccc(S(N)(=O)=O)cc3)C2=N1 | 38% | 7.84 µM | 28.5% | 33.2% | 37.5% | 0.0496 µM |
| N#CC1=C(N)N=C2c3c(-c4ccc(Br)cc4)cn(-c4ccc(S(N)(=O)=O)cc4)c3N=CN2N=C1 | 38.2% | 8.11 µM | 38% | 40.1% | 37.9% | 0.0031 µM |
| CCOC(=O)C1=C(N)N=C2c3c(-c4ccc(Br)cc4)cn(-c4ccc(S(N)(=O)=O)cc4)c3N=CN2N=C1 | 37.2% | 7.84 µM | 37.7% | 35.3% | 39.1% | 0.003 µM |
| NS(=O)(=O)c1ccc(-n2cc(-c3ccc(Br)cc3)c3c2ncn2nc4c5ccccc5nc-4nc32)cc1 | 34.7% | 7.84 µM | 33.8% | 31.5% | 38.1% | – |
| CC(=O)N1C(=O)/C(=N\n2cnc3c(c(-c4ccc(Br)cc4)cn3-c3ccc(S(N)(=O)=O)cc3)c2=N)c2ccccc21 | 34.2% | 7.56 µM | 28.7% | 25.9% | 32.6% | – |
| COc1cccc2c1C(=O)c1c(O)c3c(c(O)c1C2=O)C[C@@](O)(C(=O)CO)C[C@@H]3O[C@H]1C[C@H](N)[C@H](O)[C@H](C)O1 [DOXORUBICIN] | 31.4% | – | 30.9% | 25.1% | 26.6% | – |
